The source of these data is ChEMBL document CHEMBL1156952, “Synthesis and biological evaluations of novel bendazac lysine analogues as potent anticataract agents” (Bioorg Med Chem Lett, 2010).

Molecules are shown by their SMILES. Converted amounts (≈) assume the structure as drawn.

Series [1] can be described thus: Aqueous solubility of the compound. The series is classed as physicochemical. The following applies: water (aqueous).
Series [2] in a line: Anticataract activity against FeCl3/H2O2-induced cataract in rabbit lens assessed as absence of opacificaion at 0.5 mM treated 1 hr before FeCl3/H2O2 challenge measured after 24 hrs. The class given is functional, Oryctolagus cuniculus, Lens of camera-type eye.
Series [3] can be described thus: Anticataract activity against FeCl3/H2O2-induced cataract in rabbit lens assessed as slight degree of opacificaion at 0.5 mM treated 1 hr before FeCl3/H2O2 challenge measured after 24 hrs. The class given is functional, Oryctolagus cuniculus, Lens of camera-type eye.
The nature of series [4]: Anticataract activity against FeCl3/H2O2-induced cataract in rabbit lens assessed as middle degree of opacificaion at 0.5 mM treated 1 hr before FeCl3/H2O2 challenge measured after 24 hrs. The series is classed as functional, Oryctolagus cuniculus, Lens of camera-type eye.
Series [5] can be described thus: Anticataract activity against FeCl3/H2O2-induced cataract in rabbit lens assessed as extensive mature nuclear opacity at 0.5 mM treated 1 hr before FeCl3/H2O2 challenge measured after 24 hrs. The series is classed as functional, Oryctolagus cuniculus, Lens of camera-type eye.
The nature of series [6]: Anticataract activity against FeCl3/H2O2-induced cataract in rat lens assessed as absence of opacificaion at 0.5 mM treated 1 hr before FeCl3/H2O2 challenge measured after 24 hrs. The series is classed as functional, Lens of camera-type eye. The procedure, abridged:
(§1)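 Isolated rat lenses were cultured in DMEM and challenged with FeCl3 (0.02%) plus H2O2 (0.5%). Compounds were added at 0.5 mM to the medium of transparent lenses, with a challenged, untreated control. Lenses were scored as the percentage at each opacification grade (−, +, ++, +++).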

A short description of series [7]: Anticataract activity against FeCl3/H2O2-induced cataract in rat lens assessed as slight degree of opacificaion at 0.5 mM treated 1 hr before FeCl3/H2O2 challenge measured after 24 hrs. The class given is functional, Lens of camera-type eye. In a few lines: as §1
Series [8] can be described thus: Anticataract activity against FeCl3/H2O2-induced cataract in rat lens assessed as middle degree of opacificaion at 0.5 mM treated 1 hr before FeCl3/H2O2 challenge measured after 24 hrs. The class given is functional, Lens of camera-type eye. In a few lines: as §1
Series [9] can be described thus: Anticataract activity against FeCl3/H2O2-induced cataract in rat lens assessed as extensive mature nuclear opacity at 0.5 mM treated 1 hr before FeCl3/H2O2 challenge measured after 24 hrs. The series is classed as functional, Lens of camera-type eye. The procedure, abridged: as §1
The nature of series [10]: Anticataract activity against FeCl3/H2O2-induced cataract in rabbit lens assessed as absence of opacificaion at 10 mM treated 1 hr before FeCl3/H2O2 challenge measured after 24 hrs. The series is classed as functional, Oryctolagus cuniculus, Lens of camera-type eye.
Series [11] is described as follows: Anticataract activity against FeCl3/H2O2-induced cataract in rabbit lens assessed as slight degree of opacificaion at 10 mM treated 1 hr before FeCl3/H2O2 challenge measured after 24 hrs. The class given is functional, Oryctolagus cuniculus, Lens of camera-type eye.
A short description of series [12]: Anticataract activity against FeCl3/H2O2-induced cataract in rabbit lens assessed as middle degree of opacificaion at 10 mM treated 1 hr before FeCl3/H2O2 challenge measured after 24 hrs. The series is classed as functional, Oryctolagus cuniculus, Lens of camera-type eye.
A short description of series [13]: Anticataract activity against FeCl3/H2O2-induced cataract in rabbit lens assessed as extensive mature nuclear opacity at 10 mM treated 1 hr before FeCl3/H2O2 challenge measured after 24 hrs. The class given is functional, Oryctolagus cuniculus, Lens of camera-type eye.
For series [14], the species on record is Oryctolagus cuniculus. In words: Anticataract activity against FeCl3/H2O2-induced cataract in rabbit lens treated 1 hr before FeCl3/H2O2 challenge measured after 24 hrs. The class given is functional, tissue-based. The following applies: Lens of camera-type eye.
The species named for series [15] is Oryctolagus cuniculus. Kind of series: Induction of water-solvent protein level in rabbit lens homogenates at 5 mM (Rvb= 7.40 +/-0.73 mg/mL). The series is classed as functional, tissue-based. The following applies: Lens of camera-type eye. The procedure, abridged:
(§2)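 Rabbit lenses were cultured in DMEM under FeCl3 (0.02%) plus H2O2 (2%) challenge, with compound at 5, 10 or 15 mM in the medium. Each group's lenses were then homogenized. Water-soluble protein, total antioxidant capacity and malondialdehyde were each measured in the homogenate with a reagent kit.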

The species named for series [16] is Oryctolagus cuniculus. Kind of series: Induction of total-antioxidant capacity level in rabbit lens homogenates at 5 mM (Rvb= 0.04 u/mg). The class given is functional, tissue-based. The settings on record: Lens of camera-type eye. The procedure, abridged:
as §2

The species entered for series [17] is Oryctolagus cuniculus. In words: Induction of total-antioxidant capacity level in rabbit lens homogenates at 10 mM (Rvb= 0.04 u/mg). The settings on record: Lens of camera-type eye. The class given is functional, tissue-based. In a few lines: as §2
Series [18] is filed under the species Oryctolagus cuniculus. In words: Induction of total-antioxidant capacity level in rabbit lens homogenates at 15 mM (Rvb= 0.04 u/mg). The class given is functional, tissue-based. The following applies: Lens of camera-type eye. The procedure, abridged: as §2
The species entered for series [19] is Oryctolagus cuniculus. In words: Reduction of malondialdehyde level in rabbit lens homogenates at 5 mM (Rvb= 0.46 +/-0.27 nmol/mg). The settings on record: Lens of camera-type eye. The series is classed as functional, tissue-based. In a few lines: as §2
The species named for series [20] is Oryctolagus cuniculus. In words: Reduction of malondialdehyde level in rabbit lens homogenates at 10 mM (Rvb= 0.46 +/-0.27 nmol/mg). The series is classed as functional, tissue-based. The following applies: Lens of camera-type eye. In a few lines:
as §2

The species entered for series [21] is Oryctolagus cuniculus. In words: Reduction of malondialdehyde level in rabbit lens homogenates at 15 mM (Rvb= 0.46 +/-0.27 nmol/mg). The class given is functional, tissue-based. The following applies: Lens of camera-type eye. In a few lines: as §2

As for `N[C@@H](Cc1c[nH]cn1)C(=O)O.O=C(O)C(Oc1nn(Cc2ccc(Cl)cc2)c2ccccc12)C(=O)O`, the concentration in solution in series [1] (solubility) was 51000 µg/mL.

In turn, `O=C([O-])C(Oc1nn(Cc2ccccc2)c2ccccc12)C(=O)[O-].[Na+].[Na+]` registered a solubility in series [1] of 3000 µg/mL. Also, the Activity in series [2] was 0%; in series [3], 60%; in series [4], 40%; in series [5], 0%; in series [6] it was 0%; in series [7], 80%. In addition, the Activity in series [8] is recorded as 20%; in [9], 0%.

Compound `NCCCC[C@H](N)C(=O)O.O=C(O)C(Oc1nn(Cc2cccc(Cl)c2)c2ccccc12)C(=O)O` yielded a solubility in series [1] of 195000 µg/mL. Further, the Activity in [2] was 0%; in series [3], 0%; in [4], 35%; in series [5] it was 65%; in [6], 0%; in series [7], 55%. The Activity in [8] is 30%; in [9], 15%.

As to `NCCCC[C@H](N)C(=O)O.O=C(O)C(Oc1nn(Cc2ccc(Cl)cc2)c2ccccc12)C(=O)O`, the solubility in [1] amounted to 312000 µg/mL.

As to `O=C([O-])C(Oc1nn(Cc2cccc(F)c2)c2ccccc12)C(=O)[O-].[K+].[K+]`, the concentration in solution in series [1] (solubility) was 2400 µg/mL.

In turn, `NCCCC[C@H](N)C(=O)O.O=C(O)COc1nn(Cc2ccccc2)c2ccccc12` [BENDAZAC LYSINE] registered a solubility in series [1] of 93800 µg/mL. The Activity in series [2] stood at 0%; in series [3] it was 75%; in series [4], 25%; in series [5], 0%; in series [6], 0%; in series [7] it was 55%. The Activity came to 40% in series [8]; 5% in series [9]; 20% in series [10]; 65% in series [11]; 15% in [12]; 0% in series [13].

For the compound `N[C@@H](Cc1c[nH]cn1)C(=O)O.O=C(O)C(Oc1nn(Cc2ccccc2)c2ccccc12)C(=O)O`, the Activity result in series [14] was “Dose-dependent effect”. In series [15], this compound displayed a WSP level of 13 mg/mL. Also, the T-AOC level was 0.21 U/mg in series [16], 0.64 U/mg in series [17] and 0.34 U/mg in series [18]. Also, the MDA level in series [19] came to 0.04 nmol/mg; in series [20] it was 0.03 nmol/mg; in series [21], 0.08 nmol/mg.

The compound `Cc1ccc(Cn2nc(OC(C(=O)[O-])C(=O)[O-])c3ccccc32)cc1.[Na+].[Na+]` yielded a solubility in series [1] of under 1000 µg/mL.

`O=C(O)COc1nn(Cc2ccccc2)c2ccccc12` [BENDAZAC]: the solubility in series [1] is under 1000 µg/mL.

For `O=C(O)C(Oc1nn(Cc2cccc(F)c2)c2ccccc12)C(=O)O`, in [1], the solubility turned out to be 2000 µg/mL (≈ 5.81 mM).

Consider `O=C([O-])C(Oc1nn(Cc2ccc(Cl)cc2)c2ccccc12)C(=O)[O-].[K+].[K+]`, for which, in series [1], the solubility is under 1000 µg/mL.

`O=C([O-])C(Oc1nn(Cc2ccc(Cl)cc2)c2ccccc12)C(=O)[O-].[Na+].[Na+]` had a solubility in series [1] of under 1000 µg/mL.

As to `O=C(O)C(Oc1nn(Cc2ccccc2)c2ccccc12)C(=O)O`, in series [1], the solubility is under 1000 µg/mL.

`Cc1ccc(Cn2nc(OC(C(=O)O)C(=O)O)c3ccccc32)cc1.N[C@@H](Cc1c[nH]cn1)C(=O)O` yielded a solubility in [1] of 71000 µg/mL.

`O=C([O-])C(Oc1nn(Cc2cccc(F)c2)c2ccccc12)C(=O)[O-].[Na+].[Na+]`: the solubility in [1] amounted to 3200 µg/mL. Besides, the Activity in series [2] came out at 0%; in series [3], 80%; in series [4] it was 20%; in series [5], 0%; in series [6], 0%; in series [7], 60%. Moreover, the Activity was determined as 35% in [8] and 5% in [9].

In series [1], `O=C(O)C(Oc1nn(Cc2cccc(Cl)c2)c2ccccc12)C(=O)O` came in with a solubility of under 1000 µg/mL.

On to `O=C([O-])C(Oc1nn(Cc2cccc(Cl)c2)c2ccccc12)C(=O)[O-].[Na+].[Na+]`, for which the solubility in series [1] was 1200 µg/mL.

`O=C(O)COc1nn(Cc2ccccc2)c2ccccc12` yielded a WSP level in [15] of 9.34 mg/mL. Further, in series [16], the T-AOC level was found to be 0.17 U/mg. The same compound gave an MDA level in [19] of 0.22 nmol/mg.

`NCCCC[C@H](N)C(=O)O.O=C(O)C(Oc1nn(Cc2ccccc2)c2ccccc12)C(=O)O` displayed a solubility in series [1] of 123000 µg/mL. Besides, the Activity turned out to be 0% in series [2]; 30% in series [3]; 35% in series [4]; 35% in [5]; 0% in series [6]; 15% in [7]. The Activity in series [8] is 70%; in series [9], 15%.

As to `NCCCC[C@H](N)C(=O)O.O=C(O)C(Oc1nn(Cc2cccc(F)c2)c2ccccc12)C(=O)O`, the concentration in solution in series [1] (solubility) came to 134000 µg/mL. In addition, the Activity in [6] is reported as 0%; in series [7] it was 55%; in [8], 45%; in series [9], 0%.

On to `O=C([O-])C(Oc1nn(Cc2cccc(Cl)c2)c2ccccc12)C(=O)[O-].[K+].[K+]`, for which, in [1], the solubility was under 1000 µg/mL.

In [1], `O=C(O)C(Oc1nn(Cc2ccc(Cl)cc2)c2ccccc12)C(=O)O` displayed a solubility of under 1000 µg/mL.

`Cc1ccc(Cn2nc(OC(C(=O)[O-])C(=O)[O-])c3ccccc32)cc1.[K+].[K+]` showed a solubility in series [1] of under 1000 µg/mL.

Turning to `N[C@@H](Cc1c[nH]cn1)C(=O)O.O=C(O)C(Oc1nn(Cc2cccc(Cl)c2)c2ccccc12)C(=O)O`, the concentration in solution in series [1] (solubility) came to 115000 µg/mL.

Consider `Cc1ccc(Cn2nc(OC(C(=O)O)C(=O)O)c3ccccc32)cc1.NCCCC[C@H](N)C(=O)O`, for which, in series [1], the concentration in solution (solubility) was 57400 µg/mL.

`Cc1ccc(Cn2nc(OC(C(=O)O)C(=O)O)c3ccccc32)cc1` registered a solubility in [1] of under 1000 µg/mL.

Take `O=C([O-])C(Oc1nn(Cc2ccccc2)c2ccccc12)C(=O)[O-].[K+].[K+]`: the solubility in [1] worked out at 2200 µg/mL. The Activity was determined as 0% in series [2]; 30% in [3]; 40% in series [4]; 30% in series [5]; 0% in [6]; 0% in series [7]. Further, the Activity in series [8] and in series [9] was 50% each time.

On to `N[C@@H](Cc1c[nH]cn1)C(=O)O.O=C(O)C(Oc1nn(Cc2cccc(F)c2)c2ccccc12)C(=O)O`, for which the concentration in solution in series [1] (solubility) was 56600 µg/mL.
